Assay outcomes as filed in PubChem.
PGC1a Ac signal: raises PGC1a acetylation signal in U2OS cells | U2OS PGC1a acetylation AlphaScreen, overnight | activation, % at 15.6 µM | 0.21% of 350,000 active | AID 651723;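 active = every replicate reaching activation of at least 50%, whatever the mean replicate activation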;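 also: hits raise the AlphaScreen acetylation signal above neutral controls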
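detection = AlphaScreen lysate read | assay system = U2OS cells expressing flag-PGC1a plus GCN5 | input = 7000 cells/well | dosing = one concentration | times = compound overnight at 37 °C, each detection step 1 h RT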
* = called active by the depositor. This excerpt belongs to a sample that is enriched for hits.

SMILES | PGC1a Ac signal
CC(/C=C1\SC(=O)N(CCCC(=O)O)C1=O)=C\c1ccccc1 | -43
CC(=O)c1c(C)oc2ccc(N(C(C)=O)S(=O)(=O)c3ccc(Cl)c([N+](=O)[O-])c3)cc12 | -61
CCN1/C(=C/C(C)=C/c2sc3ccccc3[n+]2CC)Sc2ccccc21 | 98*
C/C(=N\NC(=O)CN1CCCCC1)c1ccccc1O | -44
O=C(CCNNC(=O)c1ccncc1)NCc1ccccc1 | -51
O=C(c1cc([N+](=O)[O-])ccc1N1CCCC1)N1CCCC1 | -52
CC(C)NC(=O)NCC[C@@H]1CC[C@H](NS(=O)(=O)c2ccc(-c3ccccc3)cc2)[C@@H](CO)O1 | 65*
O=C(O)C1CCCN1S(=O)(=O)c1ccc(Br)s1 (stereo not drawn) (tested in a mixture with another compound) | -42
COc1ccc(C2=NOC(C(=O)Nc3cccnc3)C2)cc1 (stereo not drawn) | 64*
N#Cc1cccc(C#N)c1NCC1CCCO1 (stereo not drawn) | -43
O=C(Nc1ccc(C(F)(F)F)cc1)N1C[C@@H]2N[C@H](C1)C2c1ccc(/C=C/c2ccccc2)cc1 (stereo partly drawn) | -73
O=C(N/N=C/C(Br)=C\c1ccccc1)c1n[nH]c2c1CCC2 | 91*
CC(=O)N(c1cccc(C)c1)S(=O)(=O)c1ccc(Cl)cc1 | -53
Cc1ccc(CC(=O)N2CCN(c3ccc([N+](=O)[O-])cc3)CC2)cc1 | 113*
Cc1ccc(-c2nnc(Nc3ccccc3)c3ccccc23)cc1S(=O)(=O)NCC1CCCO1 (stereo not drawn) | 120*
Cn1cc(C(=O)N/N=C/C(Br)=C\c2ccccc2)ccc1=O | 128*
COC(=O)c1ccc2c(c1)C(C)(C)C(/C=C/c1ccc(O)cc1)=[N+]2C | 59*
COc1ccc(N2C(=O)CC2(/C=C/c2ccccc2OC)C(=O)NC2CCCC2)cc1 (stereo not drawn) | -45
Cc1ccc2c(Cl)cc(Cl)c(OCc3c(C)noc3C)c2n1 | -45
O=C(O)c1cc(-c2ccc3c(c2)OCO3)nc2ccccc12 | 93*
COc1ccc(S(=O)(=O)Nc2ccc3c(c2)C(=O)N([C@H](C)CO)C[C@@H](C)[C@H](CN(C)C(=O)Nc2ccc(C(F)(F)F)cc2)OCCCC[C@@H](C)O3)cc1 | -41
C[C@@H]1CN([C@H](C)CO)C(=O)c2cc(C#Cc3cccc(F)c3)cnc2O[C@H]1CN(C)CC1CCCC1 | 58*
C[C@@H]1CN([C@@H](C)CO)S(=O)(=O)c2ccc(-c3ccccc3)cc2O[C@@H]1CN(C)C(=O)c1ccccc1F | -42
CC(=O)Nc1ccc(NS(=O)(=O)c2ccc(C)cc2)cc1[N+](=O)[O-] | 58*
CCOC(=O)N(O)c1ccc(C=Cc2ccccc2)cc1 | -49
SMILES | PGC1a Ac signal
CCCCNC(=O)c1ccc(CS(=O)(=O)c2ccccc2OC)o1 | -44
O=S(=O)(C/C(=C/CO)S(=O)(=O)c1ccccc1)c1ccccc1 | 112*
CCOc1ccnc(OCC)c1Br | -44
C[C@H]1CN([C@@H](C)CO)C(=O)CCCn2nncc2CO[C@@H]1CN(C)C(=O)Nc1ccccc1 | -50
OCCN(Cc1ccccc1)CC1CCCCC1 | -57
CCN1CCN(c2nnc(-c3ccccc3)c3ccccc23)CC1 | -46
O=C(CSc1ccsc1[N+](=O)[O-])NCCc1ccc(Cl)cc1 | 68*
Cc1cnc2c(C(=O)O)cnn2c1 | -52
CCC(=O)NCc1c(C)c(C)n(Cc2ccccc2)c1-n1cccc1 | -43
CCn1c2ccccc2c2cc(/C=N/NC(=O)c3ccccc3)ccc21 | -43
COC(=O)[C@]1(Cc2ccccc2)N=C(c2ccc(OCCCO)cc2)O[C@@H]1c1ccccc1 | 77*
O=C(COC(=O)c1ccc([N+](=O)[O-])s1)Nc1ccc(F)cc1 | 106*
CO[C@H]1CN(C)C(=O)c2ccc(NS(=O)(=O)c3ccccc3)cc2OC[C@@H](C)N(C(=O)NC(C)C)C[C@@H]1C | -52
O=C(OCc1nnc(-c2ccccc2)o1)C1=COCCO1 | -61
CC(C)CC#Cc1ccc([C@@H]2[C@H](CO)N3CCCCN(S(=O)(=O)Cc4ccccc4)C[C@@H]23)cc1 | 61*
C/C(=N\NC(=O)c1cc(C)[nH]n1)c1ccc(-c2ccccc2)cc1 | -79
O=Nc1c2nc3ccccc3n(O)c-2c2ccccc12 | 61*
COC(=O)[C@]1(Cc2ccccc2)N=C(c2ccc(OCCCO)cc2)O[C@@H]1c1ccccc1CN=[N+]=[N-] | 101*
CC(C)(C)NS(=O)(=O)c1ccc(-c2csnn2)s1 | -61
COc1ccc(C[C@@H]2OC3(C=CC(=O)C=C3)O[C@H]2Cc2ccc(OC)cc2)cc1 | -90
COc1ccc(Nc2ccnc3ccccc23)cc1 | -51
Cc1nc(NCCc2ccccc2)c2nnn(Cc3ccccc3Cl)c2n1 | -42
O=C(COc1ccccc1Cl)Nc1ccc(Cl)cn1 | 98*
